Data: ChEMBL document CHEMBL2331370, “Structure and absolute configuration of fumiquinazoline L, an alkaloid from a gorgonian-derived Scopulariopsis sp. fungus” (J Nat Prod, 2013)
The source made the active and inactive calls. The calls are words filed in the database; no cut-off is given here.

How the values were obtained:
[1] = tested on: Bel-7402; assay: Cytotoxicity against human Bel7402 cells at 100 uM after 6 days by MTT assay; assay type: functional, cell-based
[2] = tested on: SGC-7901; assay: Cytotoxicity against human SGC7901 cells at 100 uM after 6 days by MTT assay; assay type: functional, cell-based
[3] = tested on: SPC-A1; assay: Cytotoxicity against human SPC-A1 cells at 100 uM after 6 days by MTT assay; assay type: functional, cell-based
[4] = tested on: Vibrio parahaemolyticus; assay: Antibacterial activity against Vibrio parahaemolyticus ATCC 17802 after 24 hrs by serial dilution technique; assay type: functional; conditions: ATCC 17802, 24 h
How it was run: (§1)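 Broth serial dilution MIC in 96-well plates. Compound given as DMSO stock. Strains grown overnight at 37 °C in LB broth, then diluted to 106 cfu/mL. Positive control ciprofloxacin; DMSO as negative control; LB broth as blank. Incubation 37 °C, 24 h, then plates read at 630 nm.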

[5] = tested on: A549; assay: Cytotoxicity against human A549 cells after 6 days by MTT assay; assay type: functional, cell-based; conditions: A549, 144 h
[6] = tested on: Micrococcus; assay: Antibacterial activity against Micrococcus tetragenus ATCC 13623 at 50 uM after 24 hrs by serial dilution technique; assay type: functional, organism-based; how it was run: as §1
[7] = tested on: Staphylococcus aureus; assay: Antibacterial activity against Staphylococcus aureus ATCC 27154 at 50 uM after 24 hrs by serial dilution technique; assay type: functional, organism-based; how it was run: as §1
[8] = tested on: Micrococcus luteus; assay: Antibacterial activity against Micrococcus luteus ATCC 49732 at 50 uM after 24 hrs by serial dilution technique; assay type: functional, organism-based; how it was run: as §1
[9] = tested on: Vibrio anguillarum; assay: Antibacterial activity against Vibrio anguillarum ATCC 19019 at 50 uM after 24 hrs by serial dilution technique; assay type: functional, organism-based; how it was run: as §1
[10] = tested on: K562; assay: Cytotoxicity against human K562 cells at 100 uM after 6 days by MTT assay; assay type: functional, cell-based
[11] = tested on: Bacillus cereus; assay: Antibacterial activity against Bacillus cereus ACCC 11077 at 50 uM after 24 hrs by serial dilution technique; assay type: functional, organism-based; how it was run: as §1
[12] = tested on: Staphylococcus; assay: Antibacterial activity against Staphylococcus albus ATCC 8799 after 24 hrs by serial dilution technique; assay type: functional; conditions: ATCC 8799, 24 h; how it was run: as §1
[13] = tested on: Escherichia coli; assay: Antibacterial activity against Escherichia coli ATCC 25922 at 50 uM after 24 hrs by serial dilution technique; assay type: functional, organism-based; how it was run: as §1
[14] = tested on: Bacillus subtilis; assay: Antibacterial activity against Bacillus subtilis ATCC 6633 after 24 hrs by serial dilution technique; assay type: functional; conditions: ATCC 6633, 24 h; how it was run: as §1

With `CC(C)[C@@H]1N[C@@H]2N(C1=O)c1ccccc1[C@]21C[C@@H]2C(=O)N[C@](C)(O1)c1nc3ccccc3c(=O)n12` [FUMIQUINAZOLINE L] the Activity [1] was “inactive”, the Activity [2] was “inactive” and the Activity [3] was “inactive”. The MIC [4] was greater than 50 µM, the IC50 [5] was greater than 10 µM and the Activity [6] was “inactive”. For the same compound, the Activity [7] was “inactive”, the Activity [8] was “inactive” and the Activity [9] was “inactive”. The Activity [10] was “inactive”, the Activity [11] was “inactive” and the MIC [12] was greater than 50 µM. For the same compound, the Activity [13] was “inactive” and the MIC [14] was greater than 50 µM.
